# From PubChem
# OX1R antag-1 – human HCRTR1 antagonism; CHO/OX1R cells, Fluo-8 calcium fluorescence, orexin A; inhibition, % at 5 µM; 0.43% of 330,000 active;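 active = inhibition above its plate's threshold, mean inhibition of all tested compounds on the plate plus 3 SD, cut at about 37% in these data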;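 also: 0% = orexin A challenge wells and 100% = SB-334867-A antagonist wells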
# OX1R antag-2 – blocks the human orexin 1 receptor | inhibition, % at 6.6 µM | OX1R-expressing cells, FRET antagonist read-out | O43613 | 1.8% of 330,000 active; in the data active = inhibition mostly above about 38%, no sharp cut-off; inactive = mostly below about 40%;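 also: 0% = agonist challenge alone and 100% = reference antagonist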
# CHO parental Ca – counter-screen: ATP calcium response change in parental CHO cells | inhibition, % at 5.6 µM | parental CHO-K1, ATP-induced calcium, Fluo-8 fluorescence | 0.63% of 330,000 active | AID 463079;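 active = inhibition above that plate's mean sample inhibition plus 3 SD, cut at about 26% in these data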;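 also: 0% = ATP-challenged DMSO wells and 100% = DMSO wells without ATP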
#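 test system = CHO parental line | reagent = ATP stimulus | measured by = intracellular calcium via Fluo-8 no-wash fluorescent dye | control set = ATP and no-ATP DMSO wells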
# GPR7 antag – blocks human GPR7 receptor signaling; P48145; GPR7-expressing cells, fluorescence antagonist assay; inhibition, % at 4.4 µM; 1.1% of 290,000 active; AID 1861; in the data active = inhibition above about 16%, passing the limit was not always enough;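 also: cells stimulated with the agonist NPW; 0% = agonist with vehicle and 100% = vehicle without agonist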
# Target sequence (P48145 whole entry, looked up): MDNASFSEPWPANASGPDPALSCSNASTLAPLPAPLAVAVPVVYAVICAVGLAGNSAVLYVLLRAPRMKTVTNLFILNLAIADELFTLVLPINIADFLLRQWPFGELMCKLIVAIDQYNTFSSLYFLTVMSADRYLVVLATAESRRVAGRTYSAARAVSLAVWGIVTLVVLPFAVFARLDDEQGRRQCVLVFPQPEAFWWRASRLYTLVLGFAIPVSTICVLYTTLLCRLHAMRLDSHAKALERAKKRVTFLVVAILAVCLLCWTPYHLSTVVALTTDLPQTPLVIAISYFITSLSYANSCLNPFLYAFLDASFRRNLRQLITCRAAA
# GalR3 antagonist – human GalR3 antagonism | HEK293 GalR3-CNG cAMP membrane potential fluorescence; galR3 body fused to GalR1 C-terminus | AID 651719 | inhibition, % at 3 µM | 0.44% of 360,000 active;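 active = inhibition above the screen-wide average plus 3 SD, cut at about 13% in these data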;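 also: forskolin and galanin both at EC90 stimulate the cells; cAMP rise reported by CNG channel membrane potential dye signal; 0% = forskolin plus galanin with DMSO and 100% = forskolin alone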
# Target sequence (O60755 1-299 limits assumed): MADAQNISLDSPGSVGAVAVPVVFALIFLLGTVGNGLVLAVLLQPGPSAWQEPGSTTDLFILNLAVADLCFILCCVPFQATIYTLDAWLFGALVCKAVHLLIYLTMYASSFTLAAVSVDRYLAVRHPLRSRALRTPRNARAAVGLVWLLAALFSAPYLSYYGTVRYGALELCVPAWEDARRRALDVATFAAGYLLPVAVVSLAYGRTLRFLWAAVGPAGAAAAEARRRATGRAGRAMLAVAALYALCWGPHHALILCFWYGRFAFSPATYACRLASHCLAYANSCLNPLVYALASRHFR
# An asterisk follows results filed as active; . = no result shown. In the library only some 3.1% were active in any assay of this set; here they are far more common.
SMILES,OX1R antag-1,OX1R antag-2,CHO parental Ca,GPR7 antag,GalR3 antagonist
COc1cc(-c2cc(=O)c3ccc(O)cc3o2)cc(OC)c1OC,.,.,.,.,6
c1ccc2cc(C3OCC4(CCCC4)CO3)ccc2c1,.,.,.,.,-3
C[C@H](CO)N1C[C@H](C)[C@@H](CN(C)S(=O)(=O)c2ccc(F)cc2)Oc2ncc(Br)cc2C1=O,.,.,.,.,1
C[C@@H]1CCCCO[C@@H](CN(C)Cc2ccc(C(=O)O)cc2)[C@@H](C)CN([C@H](C)CO)C(=O)c2cc(NS(C)(=O)=O)ccc2O1,.,.,.,.,-4
CCC1CCCCN1C(=O)COC(=O)c1cc(=O)[nH]c2ccccc12 (centres undefined),1,25*,-19,.,-6
O=C(NCc1ccccn1)[C@@H]1CCCN1C(=O)[C@@H]1CCCN1,.,.,.,.,1
Cc1cc(Br)cn2c(Cc3cccc(F)c3)c(-c3ccco3)nc12,.,.,.,.,2
COc1cc(OC)c(-c2c3cc(O)c(=O)cc-3oc3cc(O)c(O)cc23)cc1OC,105*,17,74*,-4,4
CCCCC[C@H](O)/C=C/[C@H]1C=CC(=O)[C@@H]1C/C=C\CCCC(=O)O,.,.,.,-16,.
CCCCc1nnc(NC(=O)c2nc3nccc(C)n3n2)s1,-11,15,-1,0,-5
CCOC(=O)c1ccc(NC(=O)c2cc3c(s2)CCC3)cc1,-5,70*,-7,-8,0
COCc1ccc(-c2ccc3c(c2)c(C#Cc2ccsc2)c(-c2cc(OC)cc(OC)c2)n3C)cc1,-25,-3,-14,.,-5
COc1cc(-c2ccc3oc(-c4ccsc4)cc(=O)c3c2)cc(OC)c1OC,9,67*,-20,.,-3
CC(C)c1cc(C(=O)OCC(=O)NC(=O)NCc2ccco2)c(O)c(C(C)C)c1,-14,6,-3,17*,-5
COc1cc(Nc2ccc(S(N)(=O)=O)cc2)c([N+](=O)[O-])nc1[N+](=O)[O-],-8,48*,11,-10,0
Nc1nc(-c2ccc([N+](=O)[O-])cc2)cc(=O)[nH]1,.,.,.,.,-2
Nc1nc(SCC(=O)c2ccc([N+](=O)[O-])cc2)n[nH]1,-5,49*,-9,0,-4
CC(=O)c1ccc(NC(=S)NCc2ccc(Cl)cc2Cl)cc1,40*,30,40*,8,0
Cc1cccc(-c2noc(CN(C(=O)CCc3ccccc3)C(C)C)n2)c1,-21,13,42*,-2,-6
O=C1Nc2ccc(Br)cc2/C1=C/C(=O)c1ccccc1,.,.,.,.,-3
CC(=O)N1CCN(C(=O)c2ccc3c(c2)S(=O)(=O)c2ccccc2C3=O)CC1,-11,69*,-14,-3,-8
CCN(CC)C(=O)CSc1nc(Cc2ccccc2)nc2ccccc12,.,.,.,-11,-6
COc1ccc(N[C@@H]2CCN3C(=O)c4ccccc4[C@@H]3C[C@H]2O)cc1,-9,7,-23,.,-5
COc1cccc(C(C)(O)c2nc(-c3cccc4cccnc34)cs2)c1 (centres undefined),.,.,.,.,-7
COc1ccc(C)cc1NC(=O)C(=O)NNC(=O)COc1ccc(Cl)cc1,28,19,35*,-12,-3
SMILES,OX1R antag-1,OX1R antag-2,CHO parental Ca,GPR7 antag,GalR3 antagonist
CN1[C@@H](Cc2ccccc2)COc2cc(N3CCSCC3)ccc2S1(=O)=O,.,.,.,.,-6
CN(C)CCNC(=O)c1cccc(-c2cnc3c(NC=O)cc(/C=C/c4ccccc4)cn23)c1,.,.,.,.,0
CCc1ccc(-c2cc(C)no2)cc1S(=O)(=O)NCCc1ccc(OC)c(OC)c1,7,43*,-13,-2,12
Cc1cc(Cl)ccc1C(O)c1ncc(-c2ccc(C(F)(F)F)cc2)[nH]1 (centres undefined),.,.,.,.,-5
COc1ccc(NC(=O)CCNS(=O)(=O)c2cccc3nsnc23)c(OC)c1,-16,73*,-3,-4,-11
O=[N+]([O-])c1nn(-c2ccc3c(c2)OCCO3)n(O)c1=NCCCO,-19,74*,5,3,-2
C[C@@H]1CN([C@H](C)CO)C(=O)c2c(c3ccccc3n2C)-c2ccccc2CO[C@H]1CN(C)C(=O)NC1CCCCC1,.,.,.,.,-6
Cc1ccc(NC(=S)Nc2ccc(-c3nnc4n3CCCCC4)cc2)cc1C,.,.,.,.,-1
COc1ccccc1Cc1c(-c2ccc(OC)c(OC)c2)nc2c(Cl)cc(C(F)(F)F)cn12,.,.,.,.,-4
Cc1ccccc1OCCOC(=O)c1ccc(S(=O)(=O)N2CCCC2)cc1,11,9,30*,.,-3
C[C@@H]1CN([C@H](C)CO)C(=O)c2cc(NS(=O)(=O)c3ccccc3)ccc2O[C@@H](C)CCCCO[C@@H]1CN(C)Cc1ccc(Cl)c(Cl)c1,.,.,.,.,-7
COc1ccc(CCNC(=O)Nc2nnc([C@@H]3C[C@H](O)[C@@H](CO)O3)s2)cc1OC,.,.,.,.,-3
O=C(NCc1cccnc1)/C(=C\c1ccc(-c2ccc(Br)cc2)o1)S(=O)(=O)c1ccccc1,-19,21,-18,23*,0
Cc1ccc(-c2c(C(=O)N(C)Cc3ccccc3)oc(=O)c3ccccc23)cc1,-22,16,-3,19*,-7
CCOc1ccc(-n2c(SCc3ccc(C#N)cc3)nnc2-c2cccnc2)cc1,-35,27,-30,4,63*
O=C(NCc1ccco1)c1nc2nc(-c3cccs3)cc(C(F)(F)F)n2n1,-25,70*,-20,-13,-3
CC(=O)Nc1cccc(-c2nc3ccccc3[nH]2)c1,-15,14,13,-5,-7
Cc1cccc(NC(=O)CCNS(=O)(=O)c2cccc3nsnc23)c1,-32,38,-9,-5,0
O=C(CN1C(=O)/C(=C/c2ccccc2F)Sc2ccccc21)NCC1CCCO1 (centres undefined),22,66*,-20,-9,2
COc1ccc(NC(=O)c2cc(C3CCCCN3C(=O)c3cccs3)on2)c(C)c1 (centres undefined),.,.,.,.,1
C=CC[C@@H](CC(=O)N[C@H](CO)Cc1ccccc1)C(=O)N[C@H](COC(=O)[C@@H](CC=C)CC(=O)OC(C)(C)C)Cc1c[nH]c2ccccc12,84*,-1,61*,.,-3
CCOc1ccc2nc(SCC(=O)c3ccccc3)sc2c1,21,6,-13,1,-8
C=CCNc1nc(-c2cccc(OC)c2O)nc2ccccc12,-8,47*,5,-22,-3
Cc1cc(C)cc(-n2c3ccc(NC(=O)Cc4cccc5ccccc45)cc3c(=O)n2C)c1,.,.,.,.,-4
CC(=O)Nc1ccc(S(=O)(=O)N2CCN(CC(=O)N3CCOCC3)CC2)cc1,4,0,-9,20*,-3
C=CCn1c(O)c(N=NC(=O)CNC(=O)c2cccs2)c2ccccc21,-13,40,-11,-13,6
O=C(Nc1cccnc1)c1ccc(COc2cc(Cl)ccc2Cl)o1,0,35,-10,23,-5
CCOC(=O)c1cc2c(=O)n3ccccc3nc2n(CCOC)c1=NC(=O)C(C)(C)C,-27,43,3,-3,-2
O=S1(=O)N[C@@H](Cc2ccccc2)COc2cccc(N3CCSCC3)c21,.,.,.,.,-5
CCn1c(O)c(N=NC(=O)c2ccc(CSc3nncn3C)cc2)c2ccccc21,-20,70*,-17,-14,-2
